Calls of active or inactive are those of the source. The calls are words filed in the database; no cut-off is given here.
Columns and labels:
[1] = tested on: Respiratory syncytial virus; test: Antiviral activity against RSV infected in human cervix carcinoma cells assessed as inhibition of virus-induced cytopathic effect at 0.32 to 100 uM; assay type: functional, organism-based
In short: (§1)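 Confluent cell cultures were infected with 100 CCID50 of virus in the presence of test compound at 100, 40, 8, 1.6 and 0.32 μM. Cytopathic effect was scored once it was complete in untreated infected controls.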

Coxsackievirus B4 [2] = test: Antiviral activity against Coxsackievirus B4 infected in human cervix carcinoma cells assessed as inhibition of virus-induced cytopathic effect at 0.32 to 100 uM; assay type: functional, organism-based; in short: as §1
L1210 = test: Cytostatic activity against mouse L1210 cells after 2 days by coulter counter analysis; assay type: functional, cell-based; conditions: L1210, 48 h
In short: (§2)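 300,000–500,000 cells/ml mixed 1:1 with compound dilutions and incubated at 37 °C for 2 days (L1210) or 3 days (CEM, HeLa). Cell number counted with a Coulter counter; HeLa trypsinized before counting.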

CCRF-CEM = test: Cytostatic activity against human CEM cells after 3 days by coulter counter analysis; assay type: functional, cell-based; conditions: 72 h; in short: as §2
HeLa = test: Cytostatic activity against human HeLa cells after 3 days by coulter counter analysis; assay type: functional, cell-based; conditions: 72 h; in short: as §2
HCT-116 = test: Cytostatic activity against human HCT116 cells after 72 hrs by MTT assay; assay type: functional, cell-based; conditions: HCT-116, 72 h
In short: (§3)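 Monolayers in DMEM with 10% FBS, 2 mM L-glutamine and penicillin/streptomycin, 37 °C, 5% CO2. Seeded at 1–3 × 10^4 cells/ml, then compound added in tenfold dilutions (10⁻⁸–10⁻⁴ M) for 72 h. MTT read at 570 nm; percent growth taken against time-zero and untreated controls. IC50 by linear regression; quadruplicate, at least two experiments.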

MCF7 = test: Cytostatic activity against human MCF7 cells after 72 hrs by MTT assay; assay type: functional, cell-based; conditions: MCF7, 72 h; in short: as §3
NCI-H460 = test: Cytostatic activity against human NCI-H460 cells after 72 hrs by MTT assay; assay type: functional, cell-based; conditions: NCI-H460, 72 h; in short: as §3
Human alphaherpesvirus 1 = test: Antiviral activity against HSV1 KOS infected in human lung fibroblast assessed as inhibition of virus-induced cytopathic effect at 0.32 to 100 uM; assay type: functional, organism-based; in short: as §1
Human alphaherpesvirus 2 = test: Antiviral activity against HSV2 G infected in human lung fibroblast assessed as inhibition of virus-induced cytopathic effect at 0.32 to 100 uM; assay type: functional, organism-based; conditions: strain G; in short: as §1
Vaccinia virus = test: Antiviral activity against Vaccinia virus infected in human lung fibroblast assessed as inhibition of virus-induced cytopathic effect at 0.32 to 100 uM; assay type: functional, organism-based; conditions: Orthopoxvirus vaccinia
[3] = tested on: Vesicular stomatitis virus; test: Antiviral activity against VSV infected in human lung fibroblast assessed as inhibition of virus-induced cytopathic effect at 0.32 to 100 uM; assay type: functional, organism-based
Human respirovirus 3 = test: Antiviral activity against Parainfluenza virus 3 infected in african green monkey Vero cells assessed as inhibition of virus-induced cytopathic effect at 0.32 to 100 uM; assay type: functional, organism-based; in short: as §1
[4] = tested on: Mammalian orthoreovirus 1; test: Antiviral activity against Reovirus-1 infected in african green monkey Vero cells assessed as inhibition of virus-induced cytopathic effect at 0.32 to 100 uM; assay type: functional, organism-based; in short: as §1
Sindbis virus = test: Antiviral activity against Sindbis virus infected in african green monkey Vero cells assessed as inhibition of virus-induced cytopathic effect at 0.32 to 100 uM; assay type: functional, organism-based; in short: as §1
Coxsackievirus B4 [5] = test: Antiviral activity against Coxsackievirus B4 infected in african green monkey Vero cells assessed as inhibition of virus-induced cytopathic effect at 0.32 to 100 uM; assay type: functional, organism-based; in short: as §1
Punta Toro virus = test: Antiviral activity against Punta Toro virus infected in african green monkey Vero cells assessed as inhibition of virus-induced cytopathic effect at 0.32 to 100 uM; assay type: functional, organism-based; in short: as §1
[6] = tested on: Vesicular stomatitis virus; test: Antiviral activity against Vesicular stomatitis virus infected in human cervix carcinoma cells assessed as inhibition of virus-induced cytopathic effect at 0.32 to 100 uM; assay type: functional, organism-based
In short: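 Confluent human cervix carcinoma (HeLa) cultures received 100 CCID50 of VSV together with the compound at 100, 40, 8, 1.6 or 0.32 μM. Cytopathicity was read at the point of full CPE in infected, untreated control wells.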

Felid alphaherpesvirus 1 = test: Antiviral activity against Feline herpesvirus infected in feline CRFK cells assessed as inhibition of virus-induced cytopathic effect at 0.32 to 100 uM; assay type: functional, organism-based; in short: as §1
Feline coronavirus = test: Antiviral activity against Feline coronavirus infected in feline CRFK cells assessed as inhibition of virus-induced cytopathic effect at 0.32 to 100 uM; assay type: functional, organism-based; in short: as §1
Influenza A virus [7] = test: Antiviral activity against Influenza A virus H1N1 infected in MDCK cells assessed as inhibition of virus-induced cytopathic effect at 0.32 to 100 uM; assay type: functional, organism-based
In short: (§4)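 Confluent MDCK monolayers were infected in the presence of the compound at 100, 40, 8, 1.6 and 0.32 μM. Viral cytopathicity was scored once it was complete in untreated infected control cultures.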

Influenza A virus [8] = test: Antiviral activity against Influenza A virus H3N2 infected in MDCK cells assessed as inhibition of virus-induced cytopathic effect at 0.32 to 100 uM; assay type: functional, organism-based; in short: as §4
Influenza B virus = test: Antiviral activity against Influenza B virus infected in MDCK cells assessed as inhibition of virus-induced cytopathic effect at 0.32 to 100 uM; assay type: functional, organism-based; in short: as §4
[9] = tested on: Human immunodeficiency virus 1; test: Antiviral activity against HIV1 3B infected in human CEM cells assessed as inhibition of virus-induced CEM giant cell formation at 0.32 to 100 uM after 4 days; assay type: functional, organism-based; conditions: CCRF-CEM
In short: (§5)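 CEM cells (~3 × 10^5 cells/cm³) exposed to 100 CCID50/ml of virus and seeded into wells holding compound dilutions. Incubated 4 days at 37 °C, then giant cell formation examined microscopically.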

[10] = tested on: Human immunodeficiency virus 2; test: Antiviral activity against HIV2 ROD infected in human CEM cells assessed as inhibition of virus-induced CEM giant cell formation at 0.32 to 100 uM after 4 days; assay type: functional, organism-based; conditions: ISOLATE ROD, CCRF-CEM; in short: as §5
[11] = tested on: Radical scavenging activity; test: Antioxidant activity assessed as DPPH free radical scavenging activity at 100 uM after 20 mins by spectrophotometric analysis; assay type: functional
In short: (§6)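 0.05 mM DPPH in absolute ethanol mixed with an equal volume of compound in DMSO (final 100 μM). Shaken and left 20 or 60 min, then absorbance read at 517 nm and percent activity calculated. Three replicates, averaged.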

[12] = tested on: Radical scavenging activity; test: Antioxidant activity assessed as DPPH free radical scavenging activity at 100 uM after 60 mins by spectrophotometric analysis; assay type: functional; in short: as §6
[13] = Antioxidant activity assessed as inhibition of AAPH-induced linoleic acid lipid peroxidation by measuring conjugated diene hydroperoxide level; assay type: functional; design: concentration or dose not given beside the values
In short: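 Linoleic acid sodium salt (10 μL of 16 mM) in 0.05 M phosphate buffer pH 7.4 at 37 °C. Oxidation started under air with 50 μL of 40 mM AAPH. Conjugated diene hydroperoxide formation followed as absorbance rise at 234 nm; control contains the same DMSO level. At least triplicate.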

Glycine max = test: Inhibition of soybean LOX assessed as conversion of sodium linoleate to 13- hydroperoxylinoleic acid at 100 uM
[14] = dose or concentration not given here

SMILES | inhibition [1] | inhibition (Coxsackievirus B4 [2]) | IC50 (L1210) [µM] | IC50 (CCRF-CEM) [µM] | IC50 (HeLa) [µM] | IC50 (HCT-116) [µM] | IC50 (MCF7) [µM] | IC50 (NCI-H460) [µM] | inhibition (Human alphaherpesvirus 1) | inhibition (Human alphaherpesvirus 2) | inhibition (Vaccinia virus) | inhibition [3] | inhibition (Human respirovirus 3) | inhibition [4] | inhibition (Sindbis virus) | inhibition (Coxsackievirus B4 [5]) | inhibition (Punta Toro virus) | inhibition [6] | inhibition (Felid alphaherpesvirus 1) | inhibition (Feline coronavirus) | also measured
CC(C)Cc1ccc(C(C)C(=O)NNC(=O)NCC2CCCCC2)cc1 (stereo unspecified) | inactive | inactive | 44 | 26 | 142 | 21 | 13 | 29 | inactive | inactive | inactive | inactive | inactive | inactive | inactive | inactive | inactive | inactive | inactive | inactive | inhibition (Influenza A virus [7]): inactive; inhibition (Influenza A virus [8]): inactive; inhibition (Influenza B virus): inactive; inhibition [9]: inactive; inhibition [10]: inactive; Activity [11]: 3%; Activity [12]: 6%; inhibition [13, 14]: 16%; inhibition (Glycine max): 25%
CC(C(=O)NNC(=O)NOCc1ccccc1)c1cccc(Cc2ccccc2)c1 (stereo unspecified) | inactive | inactive | 79 | 101 | 78 | 56 | 41 | 82 | inactive | inactive | inactive | inactive | inactive | inactive | inactive | inactive | inactive | inactive | inactive | inactive | inhibition (Influenza A virus [7]): inactive; inhibition (Influenza A virus [8]): inactive; inhibition (Influenza B virus): inactive; inhibition [9]: inactive; inhibition [10]: inactive; Activity [11]: 3%; Activity [12]: 6%; inhibition [13]: inactive; inhibition (Glycine max): inactive
CC(C(=O)NNC(=O)NNC(=O)NO)c1cccc(Oc2ccccc2)c1 (stereo unspecified) | inactive | inactive | > 250 | > 250 | ≥ 250 | > 100 | > 100 | > 100 | inactive | inactive | inactive | inactive | inactive | inactive | inactive | inactive | inactive | inactive | inactive | inactive | inhibition (Influenza A virus [7]): inactive; inhibition (Influenza A virus [8]): inactive; inhibition (Influenza B virus): inactive; inhibition [9]: inactive; inhibition [10]: inactive; Activity [11]: 23%; Activity [12]: 48%; inhibition [13, 14]: 13%; inhibition (Glycine max): inactive
CC(C)Cc1ccc(C(C)C(=O)NNC(=O)NC2CCCC2)cc1 (stereo unspecified) | inactive | inactive | 103 | 74 | 80 | 32 | 18 | 32 | inactive | inactive | inactive | inactive | inactive | inactive | inactive | inactive | inactive | inactive | inactive | inactive | inhibition (Influenza A virus [7]): inactive; inhibition (Influenza A virus [8]): inactive; inhibition (Influenza B virus): inactive; inhibition [9]: inactive; inhibition [10]: inactive; Activity [11]: 4%; Activity [12]: 7%; inhibition [13, 14]: 26%; inhibition (Glycine max): inactive
